The record followed here is ChEMBL document CHEMBL1212938, “Inhibition of mycobacterial replication by pyrimidines possessing various C-5 functionalities and related 2'-deoxynucleoside analogues using in vitro and in vivo models” (J Med Chem, 2010).

Experiment [1] concerns Mycobacterium tuberculosis. In words: Antitubercular activity against Mycobacterium bovis BCG at 50 ug/ml after 6 days by microplate alamar blue assay. It counts as functional. As to conditions: variant bovis BCG, 144 h. The gist of the method: (§1)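 MABA run in 7H9GC medium, with drug diluted from DMSO stocks made at 100× the highest final concentration. Final levels were 100, 50, 10, 5, 2.5 and 1 μg/mL in triplicate, and the experiment was done three times. Inoculum was 2.5 × 10⁵ CFU/mL final. Alamar Blue plus Tween-80 was added once bacteria-only control wells turned pink, from day 6 on, and plates were read visually and by fluorescence after 24 h. Visual MIC is the lowest concentration preventing the blue-to-pink change. Mean percent inhibition was taken relative to bacteria-only and medium-only wells.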
In general terms: Alamar Blue is a resazurin reagent that responds to reducing activity.

Experiment [2] has as its system Mycobacterium tuberculosis. In words: Antitubercular activity against Mycobacterium bovis BCG at 100 ug/ml after 6 days by microplate alamar blue assay. It is filed as functional. The settings on record: variant bovis BCG, 144 h. The procedure, abridged:
as §1

Experiment [3] deals with Mycobacterium tuberculosis. In words: Antitubercular activity against Mycobacterium bovis BCG at 10 ug/ml after 6 days by microplate alamar blue assay. It is filed as functional. As to conditions: variant bovis BCG, 144 h. The procedure, abridged:
as §1

The test system of experiment [4] is Mycobacterium tuberculosis. In words: Antitubercular activity against Mycobacterium bovis BCG after 6 days by microplate alamar blue assay. It is filed as functional. As to conditions: variant bovis BCG, 144 h. The gist of the method: as §1
Experiment [5] has as its system Mycobacterium tuberculosis. In words: Antitubercular activity against Mycobacterium bovis BCG at 1 to 5 ug/ml after 6 days by microplate alamar blue assay. It counts as functional, variant bovis BCG. The procedure, abridged: as §1
For experiment [6], the system named is Mycobacterium tuberculosis. In words: Antitubercular activity against Mycobacterium bovis BCG at 5 ug/ml after 6 days by microplate alamar blue assay. It is filed as functional. As to conditions: variant bovis BCG, 144 h. The gist of the method:
as §1

For experiment [7], the system named is Mycobacterium tuberculosis. In words: Antitubercular activity against Mycobacterium bovis BCG at 0.5 to 1 ug/ml after 6 days by microplate alamar blue assay. It counts as functional, variant bovis BCG. The gist of the method:
as §1

Experiment [8] concerns Mycobacterium tuberculosis. In words: Antitubercular activity against Mycobacterium bovis BCG at 1 ug/ml after 6 days by microplate alamar blue assay. As to conditions: variant bovis BCG, 144 h. It is filed as functional. The gist of the method:
as §1

SMILES strings stand for the structures. In brackets after ≈: the same amount, converted by molar mass.

Take `O=c1[nH]cc(C#Cc2ccccc2)c(=O)[nH]1`: the inhibition (in general, the change of the read-out against control, counted positive when it falls) at 50 µg/mL in experiment [1] was 90%. The molecule also displayed an inhibition at 100 µg/mL in experiment [2] of 90%. This molecule gave an inhibition at 10 µg/mL in experiment [3] of 40%. Besides, the MIC50 – broadly, the lowest concentration that inhibits either 50% of growth or 50% of the strains tested, depending on the study – in experiment [4] was at least 10 µg/mL.
`CCCc1ccc(C#Cc2c[nH]c(=O)[nH]c2=O)cc1` returned an inhibition at 50 µg/mL in experiment [1] of 70%. The molecule further yielded an inhibition at 100 µg/mL in experiment [2] of 100%. In experiment [3], this molecule registered an inhibition at 10 µg/mL of 70%. Moreover, the “inhibition (INH)” value in experiment [5] came out at 50%. In addition, in experiment [4], the MIC50 is 1 µg/mL (≈ 3.93 µM).
Consider `CCCCCc1ccc(C#Cc2c[nH]c(=O)[nH]c2=O)cc1`, for which 50 µg/mL produced 60% inhibition in experiment [1]. For the same molecule, in experiment [2], 100 µg/mL produced 90% inhibition. Besides, the inhibition at 10 µg/mL in experiment [3] stood at 60%. Also, in experiment [5], the “inhibition (INH)” value was found to be 50%. In experiment [4], this molecule yielded an MIC50 of 1 µg/mL (≈ 3.54 µM).
Take `O=c1[nH]cc(C#Cc2ccccn2)c(=O)[nH]1`: the inhibition at 50 µg/mL in experiment [1] is 75%. Further, in experiment [2], the inhibition at 100 µg/mL was 90%. The inhibition at 5 µg/mL in experiment [6] was determined as 60%. In experiment [3], this molecule yielded an inhibition at 10 µg/mL of 75%. In experiment [4], this molecule registered an MIC50 of under 5 µg/mL.
`C(C#Cc1ccccn1)#Cc1ccccn1`: the inhibition at 50 µg/mL in experiment [1] stood at 100%. The inhibition at 100 µg/mL in experiment [2] turned out to be 100%. In experiment [3], this molecule displayed an inhibition at 10 µg/mL of 100%. Also, the MIC50 in experiment [4] is under 0.5 µg/mL. Further, in experiment [7], the “inhibition (INH)” value amounted to 80%.
In experiment [1], `CCCc1cc2c[nH]c(=O)nc2o1` had an inhibition at 50 µg/mL of 50%. Besides, in experiment [2], at 100 µg/mL the inhibition was 90%. This molecule also returned an inhibition at 10 µg/mL in experiment [3] of 50%. In addition, the MIC50 in experiment [4] was 10 µg/mL (≈ 56.1 µM).
The molecule `CCCCCc1cc2c[nH]c(=O)nc2o1` returned an MIC50 in experiment [4] of 100 µg/mL (≈ 485 µM).
`O=c1[nH]c(=O)n([C@H]2C[C@H](O)[C@@H](CO)O2)cc1C#Cc1ccccn1`: the inhibition at 50 µg/mL in experiment [1] is 90%. In experiment [2], this molecule gave an inhibition at 100 µg/mL of 50%. At 10 µg/mL the inhibition in experiment [3] was 80%. Moreover, the “inhibition (INH)” value in experiment [5] came to 50%. In addition, the MIC50 in experiment [4] was 1 µg/mL (≈ 3.04 µM).
For the molecule `Nc1nc(=O)n([C@H]2C[C@H](O)[C@@H](CO)O2)cc1C#Cc1ccccn1`, in experiment [1], the inhibition at 50 µg/mL is 90%. Also, in experiment [2], 100 µg/mL produced 90% inhibition. Besides, 10 µg/mL produced 80% inhibition in experiment [3]. For the same molecule, in experiment [5], the “inhibition (INH)” value stood at 50%. For the same molecule, the MIC50 in experiment [4] turned out to be 1 µg/mL (≈ 3.05 µM).
For the molecule `N[C@@H]1CONC1=O` [CYCLOSERINE], the inhibition at 5 µg/mL in experiment [6] is 50%. This molecule also had an inhibition at 10 µg/mL in experiment [3] of 71%. Moreover, the MIC50 in experiment [4] stood at 5 µg/mL (≈ 49 µM).
For the molecule `NNC(=O)c1ccncc1` [ISONIAZID], in experiment [4], the MIC50 was under 1 µg/mL. In addition, at 1 µg/mL the inhibition in experiment [8] was 100%.
For `CO[C@H]1/C=C/O[C@@]2(C)Oc3c(C)c(O)c4c(O)c(c(/C=N/N5CCN(C)CC5)c(O)c4c3C2=O)NC(=O)/C(C)=C\C=C\[C@H](C)[C@H](O)[C@@H](C)[C@@H](O)[C@@H](C)[C@H](OC(C)=O)[C@@H]1C` [RIFAMPIN] the same measures were under 1 µg/mL and 100%.
